# Test results published in paper PMC9285861 (Biomacromolecules, 2019).
# Where two headings read alike, the source gives them in different places.
# How the values were obtained:
# Reverse phase HPLC = assay type: physicochemical; conditions: Figure S2
# [1] = system: Human monocytic THP-1 cells; test: LSPR immunoassay of cytokine secretion, THP-1 cells; assay type: cell-based; conditions: 37 °C, 2 h incubation, 5, 10, 15 μM, LSPR read-out
# Thioflavin T = assay type: physicochemical; conditions: 50 μM Aβ, 100 μM ThT, 37 °C, without plasma proteins, Ex/Em 440/485 nm, triplicate
# NK cells = test: Blood cell association of ThT-labeled Aβ by flow cytometry, NK cells; assay type: cell-based, human; conditions: especially with plasma proteins, 1 h
# Procedure, shortened: (§1)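 Heparinised whole blood, or blood washed five times in PBS (950g, 10 min) and resuspended in serum-free RPMI 1640, given ThT-labeled test peptide oligomers or fibrils at 5, 10, 15 μM, 1 h at 4 and 37 °C, triplicate. RBCs lysed; antibody staining 1 h on ice; 1% formaldehyde fixation; flow cytometry with populations gated by CD3, CD14, CD56, CD19, Lin1/HLA-DR, SSC-A.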
# [2] = system: human immune cell lines (T cells, B cells, or THP-1 cells); test: LSPR immunoassay of cytokine secretion, immune cell lines; assay type: cell-based; conditions: for effect of plasma proteins on immune responses (cytokine secretion): 37 °C, human plasma versus RPMI-1640 medium, all three types of immune cells
# Procedure, shortened: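 Jurkat T (RPMI-1640, 200 μg/mL […], 10% FBS), EBV-transformed B lymphoblasts and THP-1 (50 μM mercaptoethanol) cells at 1 × 10^6 cells/mL in human plasma proteins or RPMI-1640 took test peptide oligomers or fibrils, 5, 10, 15 μM final, 2 h at 4 and 37 °C. TNF and IL-6 in medium measured on antibody–gold nanorod LSPR chips via calibration curves; triplicate.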
# SH-SY5Y neuronal cells = conditions: 20 μM Aβ, 2 h
# granulocytes = test: Blood cell association of ThT-labeled Aβ by flow cytometry, granulocytes; assay type: cell-based, human; conditions: 1 h
# Procedure, shortened: as §1
# B cells = test: Blood cell association of ThT-labeled Aβ by flow cytometry, B cells; assay type: cell-based, human; conditions: 1 h
# Procedure, shortened: as §1
# monocytes = test: Blood cell association of ThT-labeled Aβ by flow cytometry, monocytes; assay type: cell-based, human; conditions: 1 h, triplicate
# Procedure, shortened: as §1
# [3] = system: SH-SY5Y neuroblastoma cells; conditions: 20 μM Aβ, 15 h, triplicate, ± SD
# dendritic cells (DCs) = test: Blood cell association of ThT-labeled Aβ by flow cytometry, dendritic cells; assay type: cell-based, human; conditions: 1 h
# Procedure, shortened: as §1
# T cells = test: Blood cell association of ThT-labeled Aβ by flow cytometry, T cells; assay type: cell-based, human; conditions: 1 h
# Procedure, shortened: as §1
# [4] = 5 μM, with plasma proteins, triplicate ± SD
# [5] = 5 μM, without plasma proteins, triplicate ± SD
# [6] = 10 μM, with plasma proteins, triplicate ± SD
# [7] = 10 μM, without plasma proteins, triplicate ± SD
# [8] = 15 μM, with plasma proteins, triplicate ± SD
# [9] = 15 μM, without plasma proteins, triplicate ± SD
substance,measurement,setting,value
AIAEGDSHVLKEGAY-MEIFDVQGHVFGGKIFRVVDLGSHNVA [AβO],hydrophobicity by RP-HPLC,Reverse phase HPLC,slightly hydrophobic
same,"pro-inflammatory cytokine secretion (TNF, IL-6) of THP-1 cells",[1],prominent pro-inflammatory cytokine secretion
same,time to saturation phase of ThT fibrillization kinetics,Thioflavin T,~ 60 h
same,association with NK cells,NK cells,very low association
same,effect of plasma proteins on immune responses (cytokine secretion),[2],mostly promoted
same,expression of cytokines IL-6 and TNF by immune cells,"[2]; 2 h incubation, LSPR sensor",significant expression
same,cell membrane damage by HIM,SH-SY5Y neuronal cells; with plasma proteins,damage was reduced
same,cell membrane damage by HIM,SH-SY5Y neuronal cells; without plasma proteins,significant damage including membrane deformation and blebbing
same,association with granulocytes,granulocytes; with and without plasma proteins (no considerable difference),80–90%
same,change of association with B cells from whole blood to washed cells,"B cells; 3 concentrations (5, 10, 15 μM)",slightly decreased
same,association with monocytes,"monocytes; all concentrations (5, 10, 15 μM), all conditions",90–100%
same,cytotoxicity (PI-positive cells),[3]; with plasma proteins,30 ± 2%
same,cytotoxicity (PI-positive cells),[3]; without plasma proteins,39 ± 2.6%
same,association with DCs,"dendritic cells (DCs); in the absence of plasma proteins, range over 5-15 μM",78–85%
same,association with DCs,"dendritic cells (DCs); whole blood cells (with plasma proteins), range over 5-15 μM",69–93%
AIAEGDSHVLKEGAY-MEIFDVQGHVFGGKIFRVVDLGSHNVA [Aβf],hydrophobicity by RP-HPLC,Reverse phase HPLC,varying hydrophobicity
same,association with NK cells,NK cells,no association
same,effect of plasma proteins on immune responses (cytokine secretion),[2],overall suppressed immune responses
same,cell membrane damage by HIM,SH-SY5Y neuronal cells; with plasma proteins,no damage was evident
same,cell membrane damage by HIM,SH-SY5Y neuronal cells; without plasma proteins,no damage was evident
same,association with T cells,"T cells; 5 μM, without plasma proteins (washed blood), triplicate ± SD",5.2 ± 0.1%
same,association with T cells,"T cells; 10 μM, without plasma proteins (washed blood), triplicate ± SD",38.2 ± 3.2%
same,association with T cells,"T cells; 15 μM, without plasma proteins (washed blood), triplicate ± SD",51.8 ± 1.5%
same,association with T cells,T cells; with plasma proteins (whole blood),< 10%
same,association with granulocytes,granulocytes; [4],7.0 ± 2.9%
same,association with granulocytes,granulocytes; [5],11.7 ± 0.4%
same,association with granulocytes,granulocytes; [6],21.6 ± 1.2%
same,association with granulocytes,granulocytes; [7],38.5 ± 5.4%
same,association with granulocytes,granulocytes; [8],35.7 ± 2.6%
same,association with granulocytes,granulocytes; [9],51.8 ± 3.1%
same,association with B cells,"B cells; 10 μM, whole blood as the sentence is printed, triplicate ± SD",36.6 ± 6.0%
same,association with B cells,"B cells; 15 μM, whole blood as the sentence is printed, triplicate ± SD",57.1 ± 0.9%
same,association with B cells,"B cells; 3 concentrations (5, 10, 15 μM), washed cells as the sentence is printed",below 5%
same,association with monocytes,monocytes; high concentrations,60–80%
same,association with monocytes,monocytes; low concentrations,20–40%
same,cytotoxicity (PI-positive cells),[3]; with plasma proteins,not affected by plasma proteins
same,cytotoxicity (PI-positive cells),[3]; without plasma proteins,13%
same,association with DCs,dendritic cells (DCs); [4],11.1 ± 3.7%
same,association with DCs,dendritic cells (DCs); [5],38.2 ± 3.3%
same,association with DCs,dendritic cells (DCs); [6],35 ± 0.7%
same,association with DCs,dendritic cells (DCs); [7],69.2 ± 3.1%
same,association with DCs,dendritic cells (DCs); [8],56.5 ± 13%
same,association with DCs,dendritic cells (DCs); [9],71.2 ± 6.4%
"AIAEGDSHVLKEGAY-MEIFDVQGHVFGGKIFRVVDLGSHNVA [Aβm, reference compound]",time to saturation phase of ThT fibrillization kinetics,Thioflavin T,~ 60 h
